Experimental data: ChEMBL document CHEMBL4229344 (Eur J Med Chem, 2018)

Legend:
[1] = target: Tyrosine-protein kinase Fgr (Homo sapiens) (UniProt P09769); test: Binding affinity to wild-type human partial length FGR (L233 to T529 residues) expressed in bacterial expression system assessed as residual binding level at 1 uM by Kinomescan method relative to control
Procedure, shortened: (§1)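 Kinome-wide competition binding screen against a panel of 468 purified kinases/mutants, with the test compound at a single concentration of 1 μM. Read-out is the relative binding activity of each kinase in the presence of compound.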

[2] = target: Epithelial discoidin domain-containing receptor 1 (Homo sapiens, UniProt Q08345); test: Inhibition of DDR1 (unknown origin) using poly(4:1 Glu,Tyr) peptide as substrate preincubated for 1 hr followed by addition of ATP and measured after 30 mins by ADP-Glo bioluminescence assay
[3] = target: Ephrin type-A receptor 2 (Homo sapiens) (UniProt P29317); test: Binding affinity to wild-type human partial length EPHA2 (T593 to V891 residues) expressed in bacterial expression system assessed as residual binding level at 1 uM by Kinomescan method relative to control
Mus musculus = test: Toxicity in nu/nu mouse xenografted with human EOL-1 cells assessed as change in body weight at 25 to 100 mg/kg/day, ip; assay type: organism-based; settings: in vivo
Procedure, shortened: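 Female nu/nu mice, 6 weeks old, implanted subcutaneously in the right flank with 5 million EOL-1 cells in PBS/Matrigel 1:1. At tumour size 200–400 mm³, mice randomised into groups of 6 and given daily IP doses of 25, 50 or 100 mg/kg in 0.5% methylcellulose/0.4% Tween80, or vehicle, for 14 days. Body weight measured daily and normalised to initial weight; mean ± SEM.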

[4] = target: Serine/threonine-protein kinase RIO2 (Homo sapiens) (UniProt Q9BVS4); test: Binding affinity to wild-type human partial length RIOK2 (M1 to D313 residues) expressed in mammalian expression system assessed as residual binding level at 1 uM by Kinomescan method relative to control
Procedure, shortened: (§2)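 KINOMEscan competition binding against a panel of 468 purified kinases/mutants, compound tested at 1 μM; readout is relative binding activity versus control.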

[5] = target: Phosphorylase b kinase gamma catalytic chain, liver/testis isoform (Homo sapiens) (UniProt P15735); test: Binding affinity to wild-type human partial length PHKG2 (M1 to W300 residues) expressed in bacterial expression system assessed as residual binding level at 1 uM by Kinomescan method relative to control; procedure, shortened: as §2
[6] = target: Atypical kinase COQ8A, mitochondrial (Homo sapiens) (UniProt Q8NI60); test: Binding affinity to wild-type human full length ADCK3 (M280 to Q647 residues) expressed in bacterial expression system assessed as residual binding level at 1 uM by Kinomescan method relative to control
Procedure, shortened: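 Single-concentration (1 μM) competition-binding screen run by KINOMEscan against a panel of 468 purified kinases and mutants. The read-out is the relative binding activity of the test compound to each kinase.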

[7] = target: NUAK family SNF1-like kinase 2 (Homo sapiens) (UniProt Q9H093); test: Binding affinity to wild-type human partial length SNARK (P22 to A333 residues) expressed in mammalian expression system assessed as residual binding level at 1 uM by Kinomescan method relative to control
[8] = target: Rho-associated protein kinase 1 (Homo sapiens) (UniProt Q13464); test: Binding affinity to wild-type human partial length ROCK1 (M1 to R415 residues) expressed in mammalian expression system assessed as residual binding level at 1 uM by Kinomescan method relative to control
[9] = target: Homeodomain-interacting protein kinase 1 (Homo sapiens) (UniProt Q86Z02); test: Binding affinity to wild-type human partial length HIPK1 (M146 to I555 residues) expressed in mammalian expression system assessed as residual binding level at 1 uM by Kinomescan method relative to control; procedure, shortened: as §1
[10] = tested on: Tyrosine-protein kinase ABL1 (Homo sapiens), P00519 [T315I]; test: Binding affinity to human non-phosphorylated ABL1 T315I mutant (S229 to K512 residues) expressed in mammalian expression system assessed as residual binding level at 1 uM by Kinomescan method relative to control
Procedure, shortened: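 Kinome-wide single-concentration binding screen (KINOMEscan) at 1 μM against a panel of 468 purified kinases and mutants. Read-out is relative binding of each kinase compared with control. Selectivity across the panel was summarised as an S(10) score.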

[11] = target: Serine/threonine-protein kinase B-raf (Homo sapiens) (UniProt P15056); test: Binding affinity to wild-type human partial length BRAF (S429 to E741 residues) expressed in mammalian expression system assessed as residual binding level at 1 uM by Kinomescan method relative to control
Procedure, shortened: (§3)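 Single-concentration KINOMEscan (DiscoverX) binding screen at 1 μM against a panel of 468 purified kinases and mutants. The read-out is binding relative to control.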

[12] = Cytotoxicity against mouse BA/F3 cells after 72 hrs by CellTiter-Glo or CCK-8 assay; assay type: cell-based, BaF3
Procedure, shortened: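 Parental BaF3 or IL-3-independent TEL-kinase BaF3 lines, made by retroviral infection and puromycin selection, grown in RPMI 1640 with 10% FBS. Cells seeded at 1–3 × 10^4 cells/mL with serial compound concentrations for 72 h. Viability read by CellTiter-Glo luminescence or CCK-8 absorbance at 450/655 nm and normalised to DMSO. GI50 obtained by triplicate testing with linear regression. Selectivity is the ratio of the two GI50 values.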

[13] = target: Serine/threonine-protein kinase Nek6 (Homo sapiens) (UniProt Q9HC98); test: Binding affinity to wild-type human full length NEK6 (M8 to T313 residues) expressed in bacterial expression system assessed as residual binding level at 1 uM by Kinomescan method relative to control; procedure, shortened: as §3
[14] = target: Ribosomal protein S6 kinase alpha-5 (Homo sapiens) (UniProt O75582); test: Binding affinity to wild-type human partial length N-terminal RPS6KA5 kinase domain 1 expressed in bacterial expression system assessed as residual binding level at 1 uM by Kinomescan method relative to control
[15] = target: Cyclin-dependent kinase 8 (Homo sapiens) (UniProt P49336); test: Binding affinity to wild-type human partial length CDK8 (M1 to T360 residues) expressed in bacterial expression system assessed as residual binding level at 1 uM by Kinomescan method relative to control
[16] = AUC (0 to infinity) in Sprague-Dawley rat at 10 mg/kg, po; assay type: ADME, organism-based; set-up: dose 10 mg/kg, route oral, time infinity; settings: in vivo
Procedure, shortened: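 Male Sprague-Dawley rats (6–8 weeks) fasted overnight, dosed IV or orally; compound dissolved in 5% DMSO/40% PEG400/55% saline (dosing solution 1 mg/mL). Blood (~0.2 mL) from jugular vein into heparin; IV sampling 1 min–8 h, oral 5 min–24 h. Plasma separated by centrifugation at 2–8 °C, stored at −80 °C until analysis.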

[17] = Half life in Sprague-Dawley rat at 10 mg/kg, po; assay type: ADME, organism-based; settings: in vivo
[18] = target: Serine/threonine-protein kinase 4 (Homo sapiens) (UniProt Q13043); test: Binding affinity to wild-type human full length MST1 (M1 to F487 residues) expressed in bacterial expression system assessed as residual binding level at 1 uM by Kinomescan method relative to control
Procedure, shortened: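 KINOMEscan competition binding against 468 purified kinases/mutants, test compound at 1 µM; residual binding relative to control.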

Serine/threonine-protein kinase 4 (Homo sapiens), sequence (Q13043 whole entry, the tested form may be a part): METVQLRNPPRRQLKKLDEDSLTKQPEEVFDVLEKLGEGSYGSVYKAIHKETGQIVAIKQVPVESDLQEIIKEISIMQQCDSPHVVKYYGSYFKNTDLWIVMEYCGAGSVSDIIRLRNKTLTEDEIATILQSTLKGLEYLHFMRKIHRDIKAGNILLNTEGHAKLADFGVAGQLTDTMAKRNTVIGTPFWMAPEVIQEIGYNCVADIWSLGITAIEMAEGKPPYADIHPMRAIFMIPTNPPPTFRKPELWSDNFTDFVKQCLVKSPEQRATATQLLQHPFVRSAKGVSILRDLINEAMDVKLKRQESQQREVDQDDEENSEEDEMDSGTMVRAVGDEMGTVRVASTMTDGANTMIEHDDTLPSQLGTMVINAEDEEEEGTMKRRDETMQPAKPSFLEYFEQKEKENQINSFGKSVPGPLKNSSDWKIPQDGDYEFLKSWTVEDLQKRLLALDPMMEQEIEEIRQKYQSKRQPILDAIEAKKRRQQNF
Serine/threonine-protein kinase Nek6 (Homo sapiens), sequence (Q9HC98 whole entry, the tested form may be a part): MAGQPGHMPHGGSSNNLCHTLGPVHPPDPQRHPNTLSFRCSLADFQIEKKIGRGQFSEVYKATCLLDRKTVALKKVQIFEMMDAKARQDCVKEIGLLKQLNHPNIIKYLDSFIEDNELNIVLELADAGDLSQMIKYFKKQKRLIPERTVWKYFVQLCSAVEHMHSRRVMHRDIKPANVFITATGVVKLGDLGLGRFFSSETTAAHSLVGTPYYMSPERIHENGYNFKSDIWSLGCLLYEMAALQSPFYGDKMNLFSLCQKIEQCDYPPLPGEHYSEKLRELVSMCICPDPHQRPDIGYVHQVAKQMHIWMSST
Cyclin-dependent kinase 8 (Homo sapiens), sequence (P49336 whole entry, the tested form may be a part): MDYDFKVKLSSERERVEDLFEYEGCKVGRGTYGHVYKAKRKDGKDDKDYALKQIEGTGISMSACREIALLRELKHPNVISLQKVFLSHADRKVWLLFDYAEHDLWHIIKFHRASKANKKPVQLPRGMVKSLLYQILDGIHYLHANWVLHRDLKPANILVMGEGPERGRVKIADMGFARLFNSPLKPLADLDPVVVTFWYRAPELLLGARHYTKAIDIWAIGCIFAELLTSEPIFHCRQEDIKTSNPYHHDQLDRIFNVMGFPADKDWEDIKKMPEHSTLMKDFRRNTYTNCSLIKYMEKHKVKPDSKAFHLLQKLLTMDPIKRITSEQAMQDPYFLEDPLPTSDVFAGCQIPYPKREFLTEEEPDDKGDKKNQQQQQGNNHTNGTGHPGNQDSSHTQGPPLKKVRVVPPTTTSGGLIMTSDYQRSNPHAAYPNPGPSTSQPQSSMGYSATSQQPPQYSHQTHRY
Tyrosine-protein kinase Fgr (Homo sapiens), sequence (P09769 2-529 limits assumed): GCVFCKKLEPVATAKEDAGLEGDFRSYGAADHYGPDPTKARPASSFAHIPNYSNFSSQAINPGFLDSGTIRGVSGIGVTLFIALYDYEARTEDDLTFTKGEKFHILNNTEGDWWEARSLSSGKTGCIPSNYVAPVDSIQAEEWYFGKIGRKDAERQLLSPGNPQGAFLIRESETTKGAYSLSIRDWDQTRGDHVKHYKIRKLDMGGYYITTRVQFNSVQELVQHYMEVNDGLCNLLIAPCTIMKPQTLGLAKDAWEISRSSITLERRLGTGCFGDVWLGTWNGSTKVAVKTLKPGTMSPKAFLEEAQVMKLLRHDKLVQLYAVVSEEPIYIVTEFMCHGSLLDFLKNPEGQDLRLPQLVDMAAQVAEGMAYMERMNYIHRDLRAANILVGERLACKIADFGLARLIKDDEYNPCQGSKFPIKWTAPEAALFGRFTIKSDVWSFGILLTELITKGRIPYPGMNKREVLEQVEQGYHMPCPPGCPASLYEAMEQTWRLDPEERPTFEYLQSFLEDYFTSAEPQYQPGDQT
Phosphorylase b kinase gamma catalytic chain, liver/testis isoform (Homo sapiens), sequence (P15735 whole entry, the tested form may be a part, canonical isoform): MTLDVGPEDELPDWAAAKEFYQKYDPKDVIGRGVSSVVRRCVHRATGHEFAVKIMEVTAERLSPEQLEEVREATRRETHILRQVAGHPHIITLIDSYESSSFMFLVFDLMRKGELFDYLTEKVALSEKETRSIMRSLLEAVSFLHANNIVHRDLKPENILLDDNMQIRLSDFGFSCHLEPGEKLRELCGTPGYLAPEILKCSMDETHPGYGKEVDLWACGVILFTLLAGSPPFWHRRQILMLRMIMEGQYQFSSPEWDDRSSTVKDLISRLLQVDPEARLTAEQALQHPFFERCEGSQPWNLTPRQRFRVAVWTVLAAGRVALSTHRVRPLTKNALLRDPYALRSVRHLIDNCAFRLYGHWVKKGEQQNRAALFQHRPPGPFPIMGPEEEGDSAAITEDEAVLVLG
Serine/threonine-protein kinase B-raf (Homo sapiens), sequence (P15056 whole entry, the tested form may be a part): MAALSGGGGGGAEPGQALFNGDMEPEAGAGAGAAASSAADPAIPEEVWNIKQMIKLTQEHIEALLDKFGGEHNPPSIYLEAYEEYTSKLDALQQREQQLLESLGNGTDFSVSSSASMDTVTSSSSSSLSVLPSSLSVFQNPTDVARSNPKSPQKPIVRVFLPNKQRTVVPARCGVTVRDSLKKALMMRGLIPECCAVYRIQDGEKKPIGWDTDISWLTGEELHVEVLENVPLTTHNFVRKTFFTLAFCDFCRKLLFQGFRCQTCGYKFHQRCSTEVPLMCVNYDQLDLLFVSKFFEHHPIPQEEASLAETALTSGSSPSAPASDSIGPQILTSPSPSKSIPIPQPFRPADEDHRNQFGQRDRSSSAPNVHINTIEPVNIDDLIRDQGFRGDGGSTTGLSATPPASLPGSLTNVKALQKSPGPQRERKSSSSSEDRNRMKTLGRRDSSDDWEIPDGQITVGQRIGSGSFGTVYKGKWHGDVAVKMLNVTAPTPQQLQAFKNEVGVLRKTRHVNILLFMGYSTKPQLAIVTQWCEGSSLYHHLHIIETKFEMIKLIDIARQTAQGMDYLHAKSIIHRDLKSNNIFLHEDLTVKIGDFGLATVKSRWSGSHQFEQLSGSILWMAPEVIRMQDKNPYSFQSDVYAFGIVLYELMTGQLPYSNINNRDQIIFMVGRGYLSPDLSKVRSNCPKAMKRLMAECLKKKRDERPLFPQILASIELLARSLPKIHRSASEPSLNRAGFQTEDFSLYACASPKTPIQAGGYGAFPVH
Ribosomal protein S6 kinase alpha-5 (Homo sapiens), sequence (O75582 whole entry, looked up, the tested form may be a part): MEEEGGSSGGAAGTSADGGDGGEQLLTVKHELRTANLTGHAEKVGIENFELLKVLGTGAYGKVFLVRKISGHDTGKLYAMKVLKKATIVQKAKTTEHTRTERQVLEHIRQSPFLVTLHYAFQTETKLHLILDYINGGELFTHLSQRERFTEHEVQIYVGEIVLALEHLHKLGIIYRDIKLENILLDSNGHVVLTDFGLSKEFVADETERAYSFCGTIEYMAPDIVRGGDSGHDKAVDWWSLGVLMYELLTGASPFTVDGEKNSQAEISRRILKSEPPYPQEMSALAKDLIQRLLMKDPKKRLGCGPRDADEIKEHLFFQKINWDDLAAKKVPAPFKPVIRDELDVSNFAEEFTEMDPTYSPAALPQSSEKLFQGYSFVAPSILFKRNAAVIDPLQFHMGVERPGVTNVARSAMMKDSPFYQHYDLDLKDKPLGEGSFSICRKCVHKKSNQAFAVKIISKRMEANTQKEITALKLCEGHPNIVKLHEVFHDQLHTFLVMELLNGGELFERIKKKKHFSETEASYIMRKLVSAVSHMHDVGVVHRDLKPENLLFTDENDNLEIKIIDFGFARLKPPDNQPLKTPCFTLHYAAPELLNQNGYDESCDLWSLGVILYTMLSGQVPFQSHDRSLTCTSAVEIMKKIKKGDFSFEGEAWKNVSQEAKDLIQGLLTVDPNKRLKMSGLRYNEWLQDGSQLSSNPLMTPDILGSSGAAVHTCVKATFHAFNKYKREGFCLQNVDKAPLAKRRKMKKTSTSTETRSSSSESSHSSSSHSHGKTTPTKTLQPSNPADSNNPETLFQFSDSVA
Ephrin type-A receptor 2 (Homo sapiens), sequence (P29317 whole entry, the tested form may be a part): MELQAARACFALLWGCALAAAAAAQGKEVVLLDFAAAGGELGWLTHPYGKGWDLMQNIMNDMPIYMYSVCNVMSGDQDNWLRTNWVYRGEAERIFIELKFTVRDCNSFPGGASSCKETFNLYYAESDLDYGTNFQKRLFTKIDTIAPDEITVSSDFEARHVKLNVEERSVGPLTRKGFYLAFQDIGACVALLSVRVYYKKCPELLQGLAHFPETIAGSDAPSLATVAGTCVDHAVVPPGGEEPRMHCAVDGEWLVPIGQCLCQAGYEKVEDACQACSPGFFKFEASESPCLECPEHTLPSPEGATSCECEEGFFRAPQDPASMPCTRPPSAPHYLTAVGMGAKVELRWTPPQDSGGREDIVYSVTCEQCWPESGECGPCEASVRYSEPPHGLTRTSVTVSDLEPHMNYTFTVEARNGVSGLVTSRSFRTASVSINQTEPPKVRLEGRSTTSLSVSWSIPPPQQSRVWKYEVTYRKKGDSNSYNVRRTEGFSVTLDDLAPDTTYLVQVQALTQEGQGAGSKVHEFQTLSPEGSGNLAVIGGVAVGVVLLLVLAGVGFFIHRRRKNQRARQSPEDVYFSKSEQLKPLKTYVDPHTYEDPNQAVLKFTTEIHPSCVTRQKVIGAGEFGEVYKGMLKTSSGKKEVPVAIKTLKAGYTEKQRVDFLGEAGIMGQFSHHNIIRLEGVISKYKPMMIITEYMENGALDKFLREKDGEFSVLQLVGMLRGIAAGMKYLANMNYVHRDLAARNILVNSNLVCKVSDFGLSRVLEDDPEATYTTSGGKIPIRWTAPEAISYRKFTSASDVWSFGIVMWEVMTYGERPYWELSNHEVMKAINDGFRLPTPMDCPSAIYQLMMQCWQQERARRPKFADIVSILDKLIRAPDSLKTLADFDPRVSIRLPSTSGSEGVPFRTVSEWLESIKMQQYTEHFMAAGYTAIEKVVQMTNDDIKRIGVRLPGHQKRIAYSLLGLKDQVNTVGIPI

Cc1ccc(NC(=O)c2ccc(CN(CCN(C)C)C(=O)c3cccnc3)cc2)cc1Nc1nccc(-c2cccnc2)n1
Activity [1]: 91% | IC50 [2]: 2.46 µM | Activity [3]: 100% | Activity (Mus musculus): Toxic | Activity [4]: 87% | Activity [5]: 89% | Activity [6]: 100% | Activity [7]: 100% | Activity [8]: 100% | Activity [9]: 79% | Activity [10]: 100% | Activity [11]: 88% | GI50 at 72 h [12]: > 10 µM | Activity [13]: 90% | Activity [14]: 86% | Activity [15]: 90% | AUC(0-inf) [16]: 115 ng·h/mL | half-life [17]: 2.03 h | Activity [18]: 79%
